# Screening data from PubChem BioAssay.
# Hits are enriched below; roughly 0.77% of the tested compounds scored in any of these assays.
# hIAP inh – human IAP inhibition; P09923; AID 2544; purified IAP, CDP-Star luminescence, 30 min; inhibition, % at 10 µM; 330,000 compounds, 0.12% hits;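 active = inhibition reaching a set limit with compound at 10 µM in the primary screen, cut at about 35% in these data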;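 also: plate controls were DMSO wells with enzyme for no effect and no-enzyme buffer wells for full effect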
# Target sequence (P09923 whole entry, looked up): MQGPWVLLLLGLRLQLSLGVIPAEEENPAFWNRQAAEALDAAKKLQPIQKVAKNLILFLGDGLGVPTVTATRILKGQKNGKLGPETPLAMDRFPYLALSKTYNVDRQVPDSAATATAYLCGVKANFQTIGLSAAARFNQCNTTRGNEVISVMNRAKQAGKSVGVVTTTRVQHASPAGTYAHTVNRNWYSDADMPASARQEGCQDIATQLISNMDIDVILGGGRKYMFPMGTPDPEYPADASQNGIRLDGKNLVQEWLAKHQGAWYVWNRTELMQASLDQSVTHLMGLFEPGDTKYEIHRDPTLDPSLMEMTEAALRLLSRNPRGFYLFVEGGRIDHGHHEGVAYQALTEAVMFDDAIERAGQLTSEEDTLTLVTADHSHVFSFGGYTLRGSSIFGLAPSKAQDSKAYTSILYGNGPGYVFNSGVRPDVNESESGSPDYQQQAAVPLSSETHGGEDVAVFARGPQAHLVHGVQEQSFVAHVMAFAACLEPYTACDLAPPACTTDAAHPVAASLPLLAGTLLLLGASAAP
# bIAP inh – blocks bovine intestinal alkaline phosphatase activity. purified bovine IAP, CDP-star luminescence, 30 min. inhibition, % at 20 µM. 190,000 tested, under 10 active. AID 1019;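 active = over 50% inhibition of intestinal alkaline phosphatase at 20 µM in the single-dose screen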
#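 test system = bovine IAP enzyme | medium = DEA buffer 100 mM, pH 9.8, with MgCl2 1.0 mM, ZnCl2 0.02 mM | detection = luminescence | dosing = single compound dose of 20 µM, 2% DMSO final | incubation = 30 min reaction at room temperature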
# mIAP block – blocks mouse intestinal alkaline phosphatase | purified mouse IAP, CDP-Star luminescence, 30 min | inhibition, % at 10 µM | 330,000 compounds, 0.2% hits;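 active = inhibition of at least 40% at 10 µM in the primary screen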;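 also: plate controls were DMSO with enzyme for no effect and no enzyme wells for full effect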
# bIAP activator – increases bovine intestinal alkaline phosphatase activity | purified bovine IAP, CDP-star luminescence, 30 min; stronger effect = higher value; fold of DMSO-control signal, blank-subtracted | 200,000 compounds, 0.17% hits | activation factor at 20 µM;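 active = activation factor of 2 or more at 20 µM, a signal rise over negative controls twice the positive control's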
# hIAP activ – human IAP activation. activation factor at 10 µM. AID 2524. purified human IAP, CDP-Star luminescence, 30 min; stronger effect = higher value; 1 = vehicle-only enzyme, 0 = enzyme-free background. 330,000 compounds, 0.16% hits. P09923;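 active = activation factor of the enzyme at least 2-fold when tested at 20 µM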
# mIAP activ – increases mouse intestinal alkaline phosphatase activity. muIAP, CDP-Star luminescence, 30 min; stronger effect = higher value; 1 = vehicle-only enzyme signal, 0 = enzyme-free wells. activation factor at 10 µM. AID 2805. 330,000 compounds, 0.24% hits;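 active = activation factor of at least 2 at 20 µM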
#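 System: mouse IAP enzyme. Reagent: CDP-Star chemiluminescent phosphatase substrate. Benchmarks: DMSO wells, no-enzyme wells. Times: 30 min enzyme-substrate-compound incubation at room temperature. Detection: luminescence from enzymatic CDP-Star hydrolysis. Doses: test compounds delivered from DMSO solution.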
# hIAP act confirm – human IAP activation confirmation; shares compounds with hIAP activ; purified IAP, CDP-Star luminescence, 30 min; stronger effect = lower value; activation (%Activity, negative = activation), % at 8.3 µM; 880 compounds, 10% hits;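 active = at least twofold enzyme activation in any of six single-dose repeats, which the averaged readout prints as negative percent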
# * marks the source's active call; other numbers are inactive results; nt = no result given.
SMILES,hIAP inh,bIAP inh,mIAP block,bIAP activator,hIAP activ,mIAP activ,hIAP act confirm
CC(C)(C)NCC(=O)c1c[nH]c2ccccc12,-108,10,-15,0.9,2.1*,1.1,-58
O=[N+]([O-])c1ccc(Nc2ccccc2)c2nonc12,38*,nt,20,nt,0.61,0.8,-18
CC(Sc1nnc(C2CC2)n1C1CC1)C(=O)c1ccc(Br)cc1 (configuration not stated),-21,nt,6,nt,1.2,0.94,nt
CCN(CC)c1ccc(N=Nc2nn(C)c(C)c2[N+](=O)[O-])cc1,47*,24,33,0.8,0.53,0.67,35
COC(=O)[C@]1(CC(C)C)N[C@H](c2ccc(-c3cccc(Cl)c3)cc2)[C@@H]2C(=O)N(C)C(=O)[C@@H]21,2,nt,9,nt,0.98,0.91,nt
Cc1ccc(N(C(=O)c2ccn[nH]2)C(C(=O)NC2CCCC2)c2cccs2)cc1 (configuration not stated),-203,-17,-96,1.2,3*,2,-54
CCNC(=S)NNC(=O)CSc1nc2ccccc2n1C,5,nt,9,nt,0.95,0.91,nt
C=C1CCN([C@@H](CC(C)C)C(=O)NCc2ccc(Cl)c(Cl)c2)S(=O)(=O)c2ccccc21,24,nt,-19,nt,0.76,1.2,nt
CCOC(=O)N1CCN(S(=O)(=O)c2ccc3c4c(cccc24)C(=O)N3)CC1,-21,nt,1,nt,1.2,0.99,nt
Cc1ccc(-n2c(Cc3ccccc3)nnc2SCC(=O)NNC(=O)Cc2ccccc2)cc1,-100,-57,1,1.6,2*,0.99,-1
COc1cccc(/C=N/NC(=O)CNC(=O)/C=C\c2ccccc2)c1O,-142,nt,16,nt,2.4*,0.84,-5
CC(C)(C)NC(=O)C(=O)NN=C1CCCCCC1,-7,2,-5,1,1.1,1,nt
CCNc1nc(NCC)nc(Oc2ccc(OCc3ccccc3)nn2)n1,8,10,2,0.9,0.92,0.98,nt
S=C(NCc1ccncc1)Nc1ccc(Cl)cc1,-100,6,-8,0.9,2*,1.1,7
COc1cccc(-c2nc(=S)c3c(n2CCCO)CCCC3)c1,-138,-3,-14,1,2.4*,1.1,1
Cc1ccc(C(=O)N(Cc2cccs2)C2CCS(=O)(=O)C2)cc1 (configuration not stated),42*,nt,5,nt,0.58,0.95,-3
O=C(c1ccccc1NS(=O)(=O)c1ccc([N+](=O)[O-])cc1[N+](=O)[O-])N1O[C@@H]2C=C[C@H]1C2,nt,nt,-6,nt,nt,1.1,nt
CCOP(=O)(OCC)C(NC(=O)Nc1ccc(Cl)c(Cl)c1)C(N)=O (configuration not stated),7,nt,-12,0.4,0.93,1.1,nt
CCCn1c(N/N=C\C=C\c2ccccc2)nc2c1c(=O)[nH]c(=O)n2C,-123,-44,12,1.4,2.2*,0.88,2
Cc1cc(NC(=O)CSc2nc3cc(Cl)ccc3c(=O)n2C(C)C)no1,-2,nt,-3,nt,1,1,nt
Cc1cccc(-n2cnc(C(=O)NNC(=S)Nc3ccc(Cl)cc3)c2)n1,-102,-18,15,1.2,2*,0.85,1
Cc1ccc(S(=O)(=O)NCCC(=O)OCC(=O)N2CCCC2=O)cc1C,-13,nt,14,nt,1.1,0.86,nt
COC(=O)/C=C1/C(=O)N/C(=N\c2nc(C)cc(C)n2)N1c1ccc(OC)cc1,16,2,6,1,0.84,0.94,nt
COc1ccc(O)c(/C=N/NC(=S)NCCc2ccccc2)c1,-107,nt,9,nt,2.1*,0.91,-91*
COc1ccc(NC(=O)COc2ccccc2C(=O)NCC(c2ccccc2)N(C)C)cc1Cl (configuration not stated),-9,nt,-37,nt,1.1,1.4,nt
SMILES,hIAP inh,bIAP inh,mIAP block,bIAP activator,hIAP activ,mIAP activ,hIAP act confirm
Cc1nc(Nc2nc3c(c(=O)[nH]2)CCC3)nc2ccccc12,-177,nt,12,nt,2.8*,0.88,-78*
CCOC(=O)c1ccc(NC(=O)c2nc[nH]c2C(=O)N[C@@H](CC(C)C)C(=O)OC(C)(C)C)cc1,-103,nt,3,nt,2*,0.97,14
CCCCNCCCCOc1ccccc1,-110,22,-4,0.8,2.1*,1,-70
COc1ccc(CNC(=O)c2csc(Cc3ccccc3)n2)cc1,-105,9,10,0.9,2*,0.9,9
CCSC(=O)N(CC)CC(=O)Nc1c(CC)cccc1CC,-8,10,-5,0.9,1.1,1.1,nt
N#CCCN(C(=S)NC(=O)c1cccs1)c1ccccc1F,20,nt,5,nt,0.8,0.95,nt
C[C@@H]1CN([C@H](C)CO)C(=O)c2cccc(NS(=O)(=O)c3ccccc3)c2O[C@H]1CN(C)C,13,nt,-2,nt,0.87,1,nt
Cc1ccc(NCc2ccc([N+](=O)[O-])s2)cc1,37*,nt,6,nt,0.63,0.94,26
O=C(/C=C/c1ccco1)N(Cc1cccc(F)c1)C1CCS(=O)(=O)C1 (configuration not stated),-18,nt,1,nt,1.2,0.99,nt
COc1ccccc1N1CCN(S(=O)(=O)CCNC(=O)Cc2ccc(F)cc2)CC1,2,nt,-4,nt,0.97,1,nt
Cc1ccc(NS(=O)(=O)c2ccc(-c3cnc(C4CC4)o3)cc2)cc1,37*,nt,1,nt,0.63,0.99,-5
C=CCN1C=CC(=CC=C(C#N)C#N)C=C1,35*,nt,31,nt,0.65,0.69,-4
COc1ccccc1CNC(=O)Cn1nc(C)c([N+](=O)[O-])c1C,37*,nt,4,nt,0.63,0.96,-59
O=C(Nc1nccs1)c1nc[nH]c1C(=O)NCc1ccccc1,-136,nt,-7,nt,2.4*,1.1,-3
CCCCn1c(N)c(N(C)C(=O)c2ccc(-n3cccn3)cc2)c(=O)[nH]c1=O,-2,nt,4,nt,1,0.96,nt
Cc1ccc(SCc2nc3ccccc3n2CC(=O)Nc2c(C)cccc2C)cc1,13,-38,-75,1.4,0.87,1.8,nt
CC(C)(C)c1ccc(C(=O)Nc2ncn[nH]2)cc1,-57,-21,-7,1.2,1.6,1.1,nt
CC(C)(C)NC(=O)C(=O)NNC(=O)COc1ccccc1,-107,-6,8,1.1,2.1*,0.92,39
COc1ccccc1CNC(=O)COC(=O)COc1ccccc1F,-1,nt,-2,nt,1,1,nt
COC(=O)[C@H](CCSC)NC(=O)Cn1cnc(C(=O)Nc2ccc(C)c(C)c2)n1,nt,nt,5,nt,nt,0.95,nt
Cc1cc([N+](=O)[O-])cc2c1NC(=O)C2(O)N1CCOCC1 (configuration not stated),-1,6,8,0.9,1,0.92,nt
Cc1ccc(S(=O)(=O)N2CCCCC2)cc1C(=O)N(CCc1ccccc1)Cc1ccccc1,-14,nt,-2,nt,1.1,1,nt
